ChEMBL document CHEMBL4428039, “Anticancer properties of new synthetic hybrid molecules combining naphtho[2,3-b]furan-4,9-dione or benzo[f]indole-4,9-dione motif with phosphonate subunit” (Eur J Med Chem, 2016)
Activity calls are given as the source filed them. The rule behind the calls is not given here.

Assays:
[1] = tested on: HL-60; assay: Cytotoxicity against human HL60 cells assessed as inhibition of metabolic activity after 48 hrs by MTT assay; type: functional, cell-based; settings: HL-60, 48 h
Procedure, shortened: (§1)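 Exponentially growing cells seeded in 96-well plates and grown 24 h. Compounds in DMSO, diluted in medium (final DMSO <0.1%), added at 10^-7 to 10^-3 M for 48 h. MTT (5 mg/mL in PBS) then added for 2 h. Formazan dissolved in DMSO and read at 560 nm against untreated cells. IC50 taken from concentration–response curves; mean ± SD of ≥3 experiments.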

[2] = tested on: NALM-6; assay: Cytotoxicity against human NALM6 cells assessed as inhibition of metabolic activity after 48 hrs by MTT assay; type: functional, cell-based; settings: NALM-6, 48 h; procedure, shortened: as §1
[3] = tested on: MCF7; assay: Cytotoxicity against human MCF7 cells assessed as inhibition of metabolic activity after 48 hrs by MTT assay; type: functional, cell-based; settings: MCF7, 48 h; procedure, shortened: as §1
[4] = tested on: MCF-10A; assay: Cytotoxicity against human MCF10A cells assessed as inhibition of metabolic activity after 48 hrs by MTT assay; type: ADME, cell-based; procedure, shortened: as §1
[5] = tested on: HUVEC; assay: Cytotoxicity against HUVEC assessed as inhibition of metabolic activity after 48 hrs by MTT assay; type: ADME, cell-based; settings: Homo sapiens; procedure, shortened: as §1
[6] = tested on: MCF7; assay: Cytotoxicity against human MCF7 cells assessed as inhibition of metabolic activity after 24 hrs by MTT assay; type: functional, cell-based; settings: MCF7, 24 h
Procedure, shortened: (§2)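 MTT assay on HL-60 or MCF-7 cells seeded and grown 24 h, then treated 24 h over 10^-7 to 10^-3 M (final DMSO <0.1%). MTT (5 mg/mL in PBS) added for 2 h. Formazan dissolved in DMSO and read at 560 nm against untreated cells. IC50 derived from concentration–response curves of ≥3 experiments.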

[7] = tested on: HL-60; assay: Cytotoxicity against human HL60 cells assessed as inhibition of metabolic activity after 24 hrs by MTT assay; type: functional, cell-based; settings: HL-60, 24 h; procedure, shortened: as §2
[8] = Selectivity index, ratio of IC50 for human MCF10A cells to IC50 for human MCF7 cells; type: toxicity; settings: MCF10A cells versus MCF7 cells, read-out: Ratio IC50
[9] = tested on: HL-60; assay: Inhibition of cell proliferation in human HL60 cells assessed as reduction in BrdU incorporation at 7.27 +/- 0.08 uM after 24 hrs by DAPI staining based flow cytometry relative to control; type: functional
[10] = tested on: MCF7; assay: Inhibition of cell proliferation in human MCF7 cells assessed as reduction in BrdU incorporation at 3.4 +/- 0.15 uM after 24 hrs by DAPI staining based flow cytometry relative to control; type: functional
[11] = tested on: HL-60; assay: Induction of DNA damage in human HL60 cells assessed as increase in H2AX phosphorylation at S139 residue at 7.27 +/- 0.08 uM after 24 hrs by DAPI staining based flow cytometry relative to control; type: functional
[12] = tested on: MCF7; assay: Induction of DNA damage in human MCF7 cells assessed as increase in H2AX phosphorylation at S139 residue at 3.4 +/- 0.15 uM after 24 hrs by DAPI staining based flow cytometry relative to control; type: functional
[13] = tested on: MCF7; assay: Induction of apoptosis in human MCF7 cells assessed as increase in cleaved PARP positive cells at 3.4 +/- 0.15 uM after 24 hrs by DAPI staining based flow cytometry relative to control; type: functional, cell-based
[14] = tested on: HL-60; assay: Induction of apoptosis in human HL60 cells assessed as increase in cleaved PARP positive cells at 7.27 +/- 0.08 uM after 24 hrs by DAPI staining based flow cytometry (reference value: 1.2 +/- 0.2%); type: functional
[15] = tested on: HL-60; assay: Induction of apoptosis in human HL60 cells assessed as early apoptotic cells at 7.27 +/- 0.08 uM after 24 hrs by Annexin V-APC/propidium iodide staining based flow cytometry (reference value: 3.4%); type: functional
[16] = tested on: HL-60; assay: Induction of apoptosis in human HL60 cells assessed as late apoptotic cells at 7.27 +/- 0.08 uM after 24 hrs by Annexin V-APC/propidium iodide staining based flow cytometry (reference value: 2.7%); type: functional
[17] = tested on: HL-60; assay: Induction of apoptosis in human HL60 cells assessed as necrotic cells at 7.27 +/- 0.08 uM after 24 hrs by Annexin V-APC/propidium iodide staining based flow cytometry (reference value: 0.1%); type: functional
[18] = tested on: MCF7; assay: Induction of apoptosis in human MCF7 cells assessed as viable cells at 3.4 +/- 0.15 uM after 24 hrs by Annexin V-APC/propidium iodide staining based flow cytometry (reference value: 86.1%); type: functional
[19] = tested on: MCF7; assay: Induction of apoptosis in human MCF7 cells assessed as early apoptotic cells at 3.4 +/- 0.15 uM after 24 hrs by Annexin V-APC/propidium iodide staining based flow cytometry (reference value: 5.9%); type: functional
[20] = tested on: MCF7; assay: Induction of apoptosis in human MCF7 cells assessed as late apoptotic cells at 3.4 +/- 0.15 uM after 24 hrs by Annexin V-APC/propidium iodide staining based flow cytometry (reference value: 6.1%); type: functional
[21] = tested on: MCF7; assay: Induction of apoptosis in human MCF7 cells assessed as necrotic cells at 3.4 +/- 0.15 uM after 24 hrs by Annexin V-APC/propidium iodide staining based flow cytometry (reference value: 1.9%); type: functional
[22] = tested on: HL-60; assay: Induction of ROS generation in human HL60 cells at 7.27 +/- 0.08 uM after 24 hrs by Cellrox Green staining based flow cytometry relative to control; type: functional
[23] = tested on: MCF7; assay: Induction of ROS generation in human MCF7 cells at 3.4 +/- 0.15 uM after 24 hrs by Cellrox Green staining based flow cytometry relative to control; type: functional
[24] = tested on: HL-60; assay: Induction of transmembrane potential depolarization in human HL60 cells at 7.27 +/- 0.08 uM after 24 hrs by JC-10 staining based flow cytometry (reference value: 15.9%); type: functional
[25] = tested on: MCF7; assay: Induction of transmembrane potential depolarization in human MCF7 cells at 3.4 +/- 0.15 uM after 24 hrs by JC-10 staining based flow cytometry (reference value: 18.2%); type: functional
[26] = tested on: HL-60; assay: Cell cycle arrest in human HL60 cells assessed as accumulation at G2/M phase at 7.27 +/- 0.08 uM after 24 hrs by DAPI staining based flow cytometry (reference value: 31.2%); type: functional
[27] = tested on: HL-60; assay: Cell cycle arrest in human HL60 cells assessed as accumulation at S phase at 7.27 +/- 0.08 uM after 24 hrs by DAPI staining based flow cytometry (reference value: 26.1%); type: functional
[28] = tested on: HL-60; assay: Cell cycle arrest in human HL60 cells assessed as accumulation at G0/G1 phase at 7.27 +/- 0.08 uM after 24 hrs by DAPI staining based flow cytometry (reference value: 39.5%); type: functional
[29] = tested on: HL-60; assay: Cell cycle arrest in human HL60 cells assessed as accumulation at subG0/G1 phase at 7.27 +/- 0.08 uM after 24 hrs by DAPI staining based flow cytometry (reference value: 3.1%); type: functional
[30] = tested on: MCF7; assay: Cell cycle arrest in human MCF7 cells assessed as accumulation at G2/M phase at 3.4 +/- 0.15 uM after 24 hrs by DAPI staining based flow cytometry (reference value: 23%); type: functional
[31] = tested on: MCF7; assay: Cell cycle arrest in human MCF7 cells assessed as accumulation at S phase at 3.4 +/- 0.15 uM after 24 hrs by DAPI staining based flow cytometry (reference value: 22%); type: functional
[32] = tested on: MCF7; assay: Cell cycle arrest in human MCF7 cells assessed as accumulation at G0/G1 phase at 3.4 +/- 0.15 uM after 24 hrs by DAPI staining based flow cytometry (reference value: 55%); type: functional
[33] = tested on: MCF7; assay: Induction of ROS generation in human MCF7 cells at 200 uM after 1 hr by Cellrox Green staining based flow cytometry; type: functional, cell-based
Procedure, shortened: (§3)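 Positive-control ROS measurement in HL-60 and MCF-7 cells: menadione 200 µM for 1 h. Cells then stained with 5 µM CellROX Green for 30 min at 37 °C and analysed by flow cytometry. 3–4 independent experiments in triplicate, mean ± SEM.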

[34] = tested on: HL-60; assay: Induction of ROS generation in human HL60 cells at 200 uM after 1 hr by Cellrox Green staining based flow cytometry; type: functional, cell-based; procedure, shortened: as §3

CCOP(=O)(OCC)c1c(-c2ccccc2Cl)oc2c1C(=O)c1ccccc1C2=O
IC50 [1]: 6.35 µM
IC50 [2]: 5.07 µM
IC50 [3]: 2.34 µM
IC50 [4]: 10 µM
IC50 [5]: 3.73 µM
IC50 [6]: 3.4 µM
IC50 [7]: 7.27 µM
selectivity ratio [8]: 4
inhibition (INH) [9]: 91%
inhibition (INH) [10]: 34%
Activity [11]: 40.7%
Activity [12]: 11.03%
Activity [13]: inactive
Activity [14]: <=82.8%
Activity [15]: 4.8%
Activity [16]: 27.8%
Activity [17]: 2.7%
Activity [18]: 72.4%
Activity [19]: 3%
Activity [20]: 19%
Activity [21]: 5.6%
fold change (FC) [22]: 10
fold change (FC) [23]: 10
Activity [24]: 44%
Activity [25]: 50 - 50.1%
Activity [26]: 26.1%
Activity [27]: 36.1%
Activity [28]: 33.5%
Activity [29]: 8.2%
Activity [30]: 16.4%
Activity [31]: 22.4%
Activity [32]: 62%

CC1=CC(=O)c2ccccc2C1=O
Activity [33]: Active
Activity [34]: Active

CCCCCCn1c(O)c(P(=O)(OCC)OCC)c2c1C(=O)c1ccccc1C2=O
IC50 [1]: 30.7 µM
IC50 [2]: 44.3 µM
IC50 [3]: 19.5 µM

CCOP(=O)(OCC)c1c(-c2cccnc2Cl)oc2c1C(=O)c1ccccc1C2=O
IC50 [1]: 8.66 µM
IC50 [2]: 6.65 µM
IC50 [3]: 2.55 µM

CCOP(=O)(O)c1c(-c2ccccc2Cl)oc2c1C(=O)c1ccccc1C2=O
IC50 [1]: 487 µM
IC50 [2]: 479 µM
IC50 [3]: 150 µM

CCOP(=O)(OCC)c1c(-c2ccccc2)oc2c1C(=O)c1ccccc1C2=O
IC50 [1]: 6.01 µM
IC50 [2]: 6.06 µM
IC50 [3]: 2.4 µM

CCOP(=O)(OCC)c1c2c(n(C3CC3)c1O)C(=O)c1ccccc1C2=O
IC50 [1]: 65 µM
IC50 [2]: 51.3 µM
IC50 [3]: 102 µM

CCOP(=O)(OCC)c1c2c(n(C)c1O)C(=O)c1ccccc1C2=O
IC50 [1]: 59.7 µM
IC50 [2]: 61.7 µM
IC50 [3]: 50 µM

CCOP(=O)(OCC)c1c2c(n(Cc3ccccc3Cl)c1O)C(=O)c1ccccc1C2=O
IC50 [1]: 42.4 µM
IC50 [2]: 60.1 µM
IC50 [3]: 65 µM

CCOP(=O)(OCC)c1c(-c2cc(F)c(Cl)nc2Cl)oc2c1C(=O)c1ccccc1C2=O
IC50 [1]: 5.94 µM
IC50 [2]: 5.32 µM
IC50 [3]: 2.85 µM
IC50 [4]: 9.79 µM
IC50 [5]: 4.85 µM
selectivity ratio [8]: 4

CCCn1c(O)c(P(=O)(OCC)OCC)c2c1C(=O)c1ccccc1C2=O
IC50 [1]: 56.2 µM
IC50 [2]: 60 µM
IC50 [3]: 43.9 µM

COc1cccc2c1C(=O)c1c(O)c3c(c(O)c1C2=O)C[C@@](O)(C(=O)CO)C[C@@H]3O[C@H]1C[C@H](N)[C@H](O)[C@H](C)O1 [DOXORUBICIN]
IC50 [1]: 0.11 µM
IC50 [4]: 1.2 µM
IC50 [5]: 1.4 µM

CCOP(=O)(OCC)c1c(-c2ccc(Cl)cc2Cl)oc2c1C(=O)c1ccccc1C2=O
IC50 [1]: 5.44 µM
IC50 [2]: 4.82 µM
IC50 [3]: 2.9 µM
IC50 [4]: 11.3 µM
IC50 [5]: 4.06 µM
selectivity ratio [8]: 4

CCOP(=O)(OCC)c1c(C)oc2c1C(=O)c1ccccc1C2=O
IC50 [1]: 8.13 µM
IC50 [2]: 5.85 µM
IC50 [3]: 5.7 µM
